Non-standard residues stand in square brackets, D forms with d. Residues, ends and D or L forms follow the SMILES beside them. *: point of attachment. Adamantane1carbonyl = O=C(C12CC3CC(CC(C3)C1)C2)*; NBn2 = c1ccc(CN(Cc2ccccc2)*)cc1; X3 = C1CCN(N(N2CCCCC2)*)CC1; Nle = CCCC[C@H](N)C(=O)O; Cbz = O=C(OCc1ccccc1)*; NHBn = c1ccc(CN*)cc1
molecular target: T1, Pyroglutamylated RF-amide peptide receptor (Homo sapiens, UniProt Q96P65); assay: Agonist activity at DYKDDDDK-flagged human GPR103 receptor expressed in CHO-K1 cells co-expressing G-protein alpha16 assessed as stimulation of calcium mobilization after 2 mins by fluorometric analysis; type: functional, cell-based
T1 sequence (Q96P65 whole entry): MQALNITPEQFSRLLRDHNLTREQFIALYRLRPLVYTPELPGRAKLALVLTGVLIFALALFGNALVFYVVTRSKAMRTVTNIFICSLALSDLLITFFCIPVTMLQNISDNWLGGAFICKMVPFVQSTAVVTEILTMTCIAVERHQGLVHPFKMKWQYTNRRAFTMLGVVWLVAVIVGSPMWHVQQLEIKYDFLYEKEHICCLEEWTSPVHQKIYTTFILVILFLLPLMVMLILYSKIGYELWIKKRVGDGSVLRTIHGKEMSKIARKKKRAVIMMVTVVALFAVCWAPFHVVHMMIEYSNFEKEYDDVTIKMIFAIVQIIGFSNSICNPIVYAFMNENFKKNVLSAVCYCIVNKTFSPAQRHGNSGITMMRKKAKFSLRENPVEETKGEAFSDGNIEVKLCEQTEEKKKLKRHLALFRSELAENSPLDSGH
Outline: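 CHO-K1 cells stably expressing Gα16 and C-terminally flag-tagged human GPR103 (Geneticin-selected), plated at 40 000 cells/well 24 h before assay. Loaded with 2 μM Fluo-4AM for 1 h, washed, then 30 min in HBSS with 2.5 mM probenecid and 5 mM HEPES. Peptides added at 10^-12 to 10^-5 M final and fluorescence read for 2 min. Triplicates; EC50 from sigmoidal variable-slope fit, at least three experiments.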

| SMILES | EC50 [nM] |
| --- | --- |
| NC(=O)[C@H](Cc1ccccc1)NC(=O)[C@H](CCCN=C(N)N)NC(=O)[C@H](Cc1ccccc1)NC(=O)[C@H](CO)NC(=O)[C@H](Cc1ccccc1)NC(=O)CNC(=O)CNC(=O)OCc1ccccc1 (Cbz-GGFSFRF-NH2) | 826 |
| N=C(N)NCCC[C@H](NC(=O)[C@H](Cc1ccccc1)NC(=O)[C@H](CO)NC(=O)[C@H](Cc1ccccc1)NC(=O)CNC(=O)CN)C(=O)N[C@@H](Cc1ccccc1)C(N)=O | 739 |
| N=C(N)NCCC[C@H](NC(=O)[C@H](Cc1ccccc1)NC(=O)[C@H](CO)NC(=O)[C@H](Cc1ccccc1)NC(=O)CNC(=O)CNC(=O)C12CC3CC(CC(C3)C1)C2)C(=O)N[C@@H](Cc1ccccc1)C(N)=O (Adamantane1carbonyl-GGFSFRF-NH2) | 588 |
| CCCC[C@H](NC(=O)[C@H](Cc1ccccc1)NC(=O)CNC(=O)CN)C(=O)N[C@@H](Cc1ccccc1)C(=O)N[C@@H](CCCN=C(N)N)C(=O)N[C@@H](Cc1ccccc1)C(N)=O (H-GGF[Nle]FRF-NH2) | 741 |
| C[C@H](NC(=O)[C@H](Cc1cnc[nH]1)NC(=O)[C@@H](N)CCC(=O)O)C(=O)NCC(=O)N[C@@H](CS)C(=O)N[C@@H](CCCN=C(N)N)C(=O)N[C@@H](Cc1ccccc1)C(=O)N[C@@H](CCCN=C(N)N)C(=O)N[C@@H](Cc1ccccc1)C(N)=O (H-EHAGCRFRF-NH2) | 2910 |
| CC(C)C[C@H](NC(=O)[C@H](CC(N)=O)NC(=O)CNC(=O)[C@H](CC(C)C)NC(=O)[C@@H]1CCCN1C(=O)CNC(=O)[C@H](CO)NC(=O)[C@@H](N)[C@@H](C)O)C(=O)N[C@@H](C)C(=O)N[C@@H](CCC(=O)O)C(=O)N[C@@H](CCC(=O)O)C(=O)N[C@@H](CC(C)C)C(=O)N[C@@H](CC(N)=O)C(=O)NCC(=O)N[C@@H](Cc1ccc(O)cc1)C(=O)N[C@@H](CO)C(=O)N[C@@H](CCCNC(=N)N)C(=O)N[C@@H](CCCCN)C(=O)N[C@@H](CCCCN)C(=O)NCC(=O)NCC(=O)N[C@@H](Cc1ccccc1)C(=O)N[C@@H](CO)C(=O)N[C@@H](Cc1ccccc1)C(=O)N[C@@H](CCCNC(=N)N)C(=O)N[C@@H](Cc1ccccc1)C(=O)N(Cc1ccccc1)Cc1ccccc1 (H-TSGPLGNLAEELNGYSRKKGGFSFRF-NBn2) | 166 |
| CC(C)C[C@H](NC(=O)[C@H](CC(N)=O)NC(=O)CNC(=O)[C@H](CC(C)C)NC(=O)[C@@H]1CCCN1C(=O)CNC(=O)[C@H](CO)NC(=O)[C@@H](N)[C@@H](C)O)C(=O)N[C@@H](C)C(=O)N[C@@H](CCC(=O)O)C(=O)N[C@@H](CCC(=O)O)C(=O)N[C@@H](CC(C)C)C(=O)N[C@@H](CC(N)=O)C(=O)NCC(=O)N[C@@H](Cc1ccc(O)cc1)C(=O)N[C@@H](CO)C(=O)N[C@@H](CCCNC(=N)N)C(=O)N[C@@H](CCCCN)C(=O)N[C@@H](CCCCN)C(=O)NCC(=O)NCC(=O)N[C@@H](Cc1ccccc1)C(=O)N[C@@H](CO)C(=O)N[C@@H](Cc1ccccc1)C(=O)N[C@@H](CCCNC(=N)N)C(=O)NCc1ccccc1 (H-TSGPLGNLAEELNGYSRKKGGFSFR-NHBn) | 67 |
| NCC(=O)NCC(=O)N[C@@H](Cc1ccccc1)C(=O)N[C@@H](CO)C(=O)N[C@@H](Cc1ccccc1)C(=O)N[C@@H](CCCN=C(N)N)C(=O)N[C@@H](Cc1ccccc1)C(=O)N(N1CCCCC1)N1CCCCC1 (H-GGFSFRF-X3) | 1200 |
| NCCCC[C@H](NC(=O)[C@H](CCCCN)NC(=O)[C@H](CCCN=C(N)N)NC(=O)[C@H](CO)NC(=O)[C@@H](N)Cc1ccc(O)cc1)C(=O)NCC(=O)NCC(=O)N[C@@H](Cc1ccccc1)C(=O)N[C@@H](CO)C(=O)N[C@@H](Cc1ccccc1)C(=O)N[C@@H](CCCN=C(N)N)C(=O)N[C@@H](Cc1ccccc1)C(N)=O (H-YSRKKGGFSFRF-NH2) | 138 |

Reference: ChEMBL document CHEMBL1800022, “Structure-activity relationships of a series of analogues of the RFamide-related peptide 26RFa” (J Med Chem, 2011)
